ChEMBL document CHEMBL2034978, “Synthesis and evaluation of curcumin-related compounds for anticancer activity” (Eur J Med Chem, 2012)
The source made the active and inactive calls. The calls are words filed in the database; no cut-off is given here.

Assays:
PC-3 [1] = experiment: Cytotoxicity against human PC3 cells after 72 hrs by MTT assay; type: functional, cell-based; details: PC-3, 72 h
In short: (§1)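 Seeded at 0.2 × 10⁵ cells/ml, grown 24 h, then exposed 72 h to a range of concentrations (upper limit 30). MTT read-out: formazan dissolved in DMSO, absorbance at 540 nm, growth expressed as percent of DMSO-treated cells.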

PANC-1 [2] = experiment: Cytotoxicity against human PANC1 cells after 72 hrs by MTT assay; type: functional, cell-based; details: PANC-1, 72 h; in short: as §1
HT-29 [3] = experiment: Cytotoxicity against human HT-29 cells after 72 hrs by MTT assay; type: functional, cell-based; details: HT-29, 72 h; in short: as §1
PC-3 [4] = experiment: Ratio of curcumin IC50 to compound IC50 for human PC3 cells; type: functional
In short: (§2)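 Curcumin served as positive control in each incubation, with its growth-inhibition data averaged across experiments.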

PANC-1 [5] = experiment: Ratio of curcumin IC50 to compound IC50 for human PANC1 cells; type: functional; in short: as §2
HT-29 [6] = experiment: Ratio of curcumin IC50 to compound IC50 for human HT-29 cells; type: functional; in short: as §2
PC-3 [7] = experiment: Induction of apoptosis in human PC3 cells at <1 uM after 96 hrs by morphology analysis; type: functional, cell-based
PC-3 [8] = experiment: Inhibition of Akt phosphorylation in human PC3 cells at 0.5 uM after 24 hrs by Western blotting relative to beta-actin; type: cell-based
In short: (§3)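 PC-3 cells were seeded at 1 × 10⁵ cells/ml in 100 mm dishes, grown 24 h, then treated 24 h. Cells were lysed in Tris-HCl pH 7.4 buffer containing NaF, pyrophosphate, orthovanadate and Triton X-100, and lysates cleared at 12,000×g. Blots on PVDF were probed with anti-phospho-Akt or anti-phospho-Erk1/2, detected by ECL, quantified by optical density and normalized to β-actin.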

[9] = target: Mitogen-activated protein kinase; ERK1/ERK2 (Homo sapiens) (UniProt P27361+P28482); experiment: Inhibition of ERK1/2 phosphorylation in human PC3 cells at 0.5 uM after 24 hrs by Western blotting relative to beta-actin; type: cell-based; details: PC-3; in short: as §3
Sequence of Mitogen-activated protein kinase; ERK1/ERK2 (Homo sapiens) (P27361 whole entry, looked up): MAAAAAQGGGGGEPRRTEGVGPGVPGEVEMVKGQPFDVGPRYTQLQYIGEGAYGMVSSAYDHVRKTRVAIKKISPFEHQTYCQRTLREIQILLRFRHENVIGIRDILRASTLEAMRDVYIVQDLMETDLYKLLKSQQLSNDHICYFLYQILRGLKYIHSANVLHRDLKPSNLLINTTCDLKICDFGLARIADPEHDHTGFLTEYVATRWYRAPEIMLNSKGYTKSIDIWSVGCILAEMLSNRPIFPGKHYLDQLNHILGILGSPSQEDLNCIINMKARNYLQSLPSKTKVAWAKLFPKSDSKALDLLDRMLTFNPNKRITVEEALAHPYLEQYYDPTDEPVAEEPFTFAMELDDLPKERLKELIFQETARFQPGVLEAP
Sequence of Mitogen-activated protein kinase; ERK1/ERK2 (Homo sapiens) (P28482 whole entry, looked up): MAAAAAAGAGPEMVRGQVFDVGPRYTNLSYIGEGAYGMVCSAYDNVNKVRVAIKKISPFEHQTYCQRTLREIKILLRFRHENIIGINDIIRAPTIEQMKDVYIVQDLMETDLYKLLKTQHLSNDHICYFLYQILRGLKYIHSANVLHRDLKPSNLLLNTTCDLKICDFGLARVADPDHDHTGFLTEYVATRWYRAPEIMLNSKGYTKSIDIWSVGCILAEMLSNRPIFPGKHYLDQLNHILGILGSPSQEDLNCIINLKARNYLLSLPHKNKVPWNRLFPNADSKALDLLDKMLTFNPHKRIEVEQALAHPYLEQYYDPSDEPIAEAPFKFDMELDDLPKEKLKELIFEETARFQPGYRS

| SMILES | inhibition [9] | IC50 (PC-3 [1]) | IC50 (PANC-1 [2]) | IC50 (HT-29 [3]) | Ratio IC50 (PC-3 [4]) | Ratio IC50 (PANC-1 [5]) | Ratio IC50 (HT-29 [6]) | Activity (PC-3 [7]) | inhibition (PC-3 [8]) |
| --- | --- | --- | --- | --- | --- | --- | --- | --- | --- |
| O=C1/C(=C/c2cccnc2)CSC/C1=C\c1cccnc1 | Active | 960 nM | 510 nM | 790 nM | 21 | 45 | 27 | Active | inactive |
| COc1cc(/C=C/C(=O)CC(=O)/C=C/c2ccc(O)c(OC)c2)ccc1O [CURCUMIN] | inactive | 19400 nM | 23700 nM | 18700 nM |  |  |  | inactive | inactive |
| COc1ccc(/C=C/C(=O)/C=C/c2ccc(OC)c(OC)c2OC)c(OC)c1OC |  | 5930 nM | 9220 nM | 5090 nM |  |  |  |  |  |
| O=C1/C(=C/c2ccccn2)CSC/C1=C\c1ccccn1 | Active | 520 nM | 700 nM | 760 nM | 21 | 21 | 21 | Active | inactive |
| COc1cc(/C=C/C(=O)/C=C/c2ccc(O)c(OC)c2)ccc1O |  | 4200 nM | 4620 nM | 2940 nM |  |  |  |  |  |
| O=C1/C(=C/c2ccncc2)COC/C1=C\c1ccncc1 |  | 1830 nM | 2960 nM | 4170 nM |  |  |  |  |  |

Now from value to molecule, other results behind:

| inhibition [9] | SMILES | IC50 (PC-3 [1]) | IC50 (PANC-1 [2]) | IC50 (HT-29 [3]) | Ratio IC50 (PC-3 [4]) | Ratio IC50 (PANC-1 [5]) | Ratio IC50 (HT-29 [6]) | Activity (PC-3 [7]) | inhibition (PC-3 [8]) |
| --- | --- | --- | --- | --- | --- | --- | --- | --- | --- |
| Active | COc1cc(C=C2CSCC(=Cc3cc(OC)c(OC)c(OC)c3)C2=O)cc(OC)c1OC | 280 nM | 700 nM | 260 nM | 69 | 34 | 72 | Active | inactive |
| Active | COc1cc(/C=C2\COC/C(=C\c3cc(OC)c(OC)c(OC)c3)C2=O)cc(OC)c1OC | 270 nM | 520 nM | 160 nM | 72 | 46 | 117 | Active | Active |
